In ChEMBL document CHEMBL4699663, “Design, synthesis, and biological activity of novel semicarbazones as potent Ryanodine receptor1 inhibitors of Alzheimer's disease” (Bioorg Med Chem, 2021):
≈ marks a conversion by molar mass, not a printed value. Calls of active or inactive are those of the source. No cut-off for these calls is given here.

What was measured:
[1] = species on record: Homo sapiens; test: Inhibition of RYR-1 R614C mutant (unknown origin) expressed in cells assessed as inhibition of store overload-induced Ca2+ release at 10 uM after 3 mins by fura-2AM dye based microscopic analysis relative to control; format: cell-based
[2] = species on record: Homo sapiens; test: Inhibition of RYR-1 R614C mutant (unknown origin) expressed in cells assessed as inhibition of store overload-induced Ca2+ release at 3 uM after 3 mins by fura-2AM dye based microscopic analysis relative to control; format: cell-based
[3] = species on record: Homo sapiens; test: Inhibition of RYR-1 R614C mutant (unknown origin) expressed in cells assessed as inhibition of store overload-induced Ca2+ release after 3 mins by microscopic analysis; format: cell-based; settings: dose microM 0.1-10, time 3.0 min
[4] = species on record: Homo sapiens; test: Inhibition of RYR-1 R614C mutant (unknown origin) expressed in cells assessed as inhibition of store overload-induced Ca2+ release at 0.1 uM after 3 mins by fura-2AM dye based microscopic analysis relative to control; format: cell-based
[5] = species on record: Homo sapiens; test: Inhibition of RYR-1 R614C mutant (unknown origin) expressed in cells assessed as inhibition of store overload-induced Ca2+ release at 0.1 uM after 3 mins by fura-2AM dye based microscopic analysis; format: cell-based
[6] = biological target: Acetylcholinesterase (Electrophorus electricus) (UniProt O42275); test: Inhibition of electric eel AChE at 5 uM using acetylthiocholine iodide as substrate preincubated with enzyme for 30 mins followed by substrate addition and measured for 10 mins by Ellman's method relative to control; settings: time 40.0 min
How it was run: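 Electrophorus electricus AChE at 0.25 U/mL, with 60 µM DTNB in 0.05 M phosphate buffer pH 8, was incubated 30 min with the DMSO-dissolved inhibitor. The reaction was then started with 1.5 mM acetylthiocholine iodide and read at 412 nm for 10 min. Percent inhibition was taken from reaction rates versus control, from three experiments run in triplicate.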

[7] = species on record: Homo sapiens; test: Inhibition of RYR-1 R614C mutant (unknown origin) expressed in cells assessed as inhibition of store overload-induced Ca2+ release at 10 uM after 3 mins by fura-2AM dye based microscopic analysis; format: cell-based
[8] = species on record: Homo sapiens; test: Inhibition of RYR-1 R614C mutant (unknown origin) expressed in cells assessed as inhibition of store overload-induced Ca2+ release at 3 uM after 3 mins by fura-2AM dye based microscopic analysis; format: cell-based
[9] = Kinetic aqueous solubility of the compound in PBS at pH 7.4 by turbidimetric analysis; format: physicochemical; settings: read-out: Kinetic_solubility
How it was run: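 Turbidimetric kinetic solubility: DMSO stocks were diluted 100-fold into PBS pH 7.4, giving eight final concentrations (1.6–200 mM as printed). After 2 h incubation, absorbance was read at 540 nm. Wells above blank mean + 3 SD counted as turbid, and the highest clear concentration was taken as the solubility.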

[10] = Toxicity in SPF grade FAD mouse assessed as effect on body weight at 3.2 mg/kg, ip administered for 30 consecutive days; format: organism-based; settings: in vivo, 720 h, time 30 day
How it was run: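 Mixed-sex FAD mice, 5 months old, were given 3.2 mg/kg/day intraperitoneally in DMSO (1.12 mg/ml) for 30 consecutive days; controls received the same volume of DMSO. Body weight was measured daily during dosing and reported as mean ± SD (n = 7).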

[11] = tested on: Mus musculus; test: Cognitive enhancing effect in SPF grade FAD mouse assessed as reduction in mean escape latency time at 3.2 mg/kg, ip measured on day 3 by Morris water maze test (reference value: 35.59 sec); format: functional; settings: time 3 day
How it was run: (§1)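 Mixed-sex FAD mice, 5 months old at dosing, given 3.2 mg/kg intraperitoneally in DMSO (1.12 mg/ml) daily for 30 days; controls got the same volume of DMSO. Morris water maze training started after dosing. Mice entered the water facing the wall from four entry points in turn, and time to find and climb the platform was recorded. Data are mean ± SD, analysed by ANOVA.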

[12] = tested on: Mus musculus; test: Cognitive enhancing effect in SPF grade FAD mouse assessed as reduction in mean escape latency time at 3.2 mg/kg, ip measured on day 2 by Morris water maze test (reference value: 36.72 sec); format: functional; settings: time 2 day; how it was run: as §1
[13] = tested on: Mus musculus; test: Cognitive enhancing effect in SPF grade FAD mouse assessed as reduction in mean escape latency time at 3.2 mg/kg, ip measured on day 4 by Morris water maze test (reference value: 31.99 sec); format: functional; settings: time 4 day; how it was run: as §1
[14] = tested on: Mus musculus; test: Improvement in learning and spatial memory in SPF grade FAD mouse assessed as swimming time on target zone at 3.2 mg/kg, ip measured 24 hrs post trial training by probe test (reference value: 23.1 +/- 1.1 %); format: functional

Sequence of Acetylcholinesterase (Electrophorus electricus) (O42275 24-633 limits assumed): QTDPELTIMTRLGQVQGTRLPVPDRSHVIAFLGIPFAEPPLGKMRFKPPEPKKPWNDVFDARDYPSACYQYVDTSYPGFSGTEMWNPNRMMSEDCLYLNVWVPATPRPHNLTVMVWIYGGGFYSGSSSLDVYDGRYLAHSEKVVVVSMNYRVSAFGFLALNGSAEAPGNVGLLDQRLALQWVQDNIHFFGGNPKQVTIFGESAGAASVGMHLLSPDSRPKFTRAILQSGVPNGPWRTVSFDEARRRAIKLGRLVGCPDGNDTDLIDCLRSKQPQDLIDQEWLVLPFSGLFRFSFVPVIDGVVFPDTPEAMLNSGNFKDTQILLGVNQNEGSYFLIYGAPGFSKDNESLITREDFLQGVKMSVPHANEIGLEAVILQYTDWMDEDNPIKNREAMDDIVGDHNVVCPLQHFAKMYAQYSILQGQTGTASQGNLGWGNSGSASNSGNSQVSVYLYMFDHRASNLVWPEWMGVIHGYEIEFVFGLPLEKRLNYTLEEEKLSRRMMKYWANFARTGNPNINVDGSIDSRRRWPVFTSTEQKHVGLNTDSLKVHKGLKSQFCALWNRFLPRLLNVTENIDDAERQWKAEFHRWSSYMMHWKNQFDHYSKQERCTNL

Row | SMILES | inhibition [1] [%] | inhibition [2] [%] | inhibition [3] | inhibition [4] [%] | also measured
1 | O=C(N/N=C/c1ccc(-c2ccc([N+](=O)[O-])cc2)o1)Nc1ccccc1OC(F)(F)F | 57.1 | 20.4 | Dose-dependent effect | – | –
2 | COc1ccccc1NC(=O)N/N=C/c1ccc(-c2ccc([N+](=O)[O-])cc2)o1 | 30.6 | – | Dose-dependent effect | – | –
3 | O=C(NCc1ccc(Cl)cc1)N/N=C/c1ccc(-c2ccc([N+](=O)[O-])cc2)o1 | 70.4 | 48.6 | Dose-dependent effect | 27.1 | –
4 | O=C(NCc1cccc(Cl)c1Cl)N/N=C/c1ccc(-c2ccc([N+](=O)[O-])cc2)o1 | 30.6 | – | Dose-dependent effect | – | –
5 | O=C(N/N=C/c1ccc(-c2ccc([N+](=O)[O-])cc2)o1)Nc1cccc(Br)c1 | 67.1 | 67.1 | Dose-dependent effect | 26.7 | –
6 | O=C(N/N=C/c1ccc(-c2ccc([N+](=O)[O-])cc2)o1)Nc1ccccc1Br | 67.1 | 38.5 | Dose-dependent effect | 20.1 | –
7 | Cc1ccccc1NC(=O)N/N=C/c1ccc(-c2ccc([N+](=O)[O-])cc2)o1 | – | – | – | – | inhibition [5]: inactive; inhibition [6]: 18.2%; inhibition [7]: inactive; inhibition [8]: inactive
8 | O=C(N/N=C/c1ccc(-c2ccc([N+](=O)[O-])cc2)o1)Nc1ccccc1Cl | 50.1 | 25.1 | Dose-dependent effect | – | –
9 | CN(/N=C/c1ccc(-c2ccc([N+](=O)[O-])cc2)o1)C(=O)c1cncn1C | 82.5 | 70.5 | Dose-dependent effect | 24.5 | inhibition [6]: 14.3%; solubility kinetic [9]: 480 µM (≈ 170 µg/mL)
10 | O=C1CN(/N=C/c2ccc(-c3ccc([N+](=O)[O-])cc3)o2)C(O)=N1 [DANTROLENE] | – | – | – | – | solubility kinetic [9]: 560 µM (≈ 176 µg/mL)
11 | O=C1CN(/N=C/c2ccc(-c3ccc([N+](=O)[O-])cc3)o2)C(=O)N1 | 94.2 | 73.1 | Dose-dependent effect | 30.8 | inhibition [6]: 0.1%
12 | O=C(NCc1ccccc1)N/N=C/c1ccc(-c2ccc([N+](=O)[O-])cc2)o1 | 48.6 | 23.1 | Dose-dependent effect | – | –
13 | O=C(NCc1ccc(F)cc1)N/N=C/c1ccc(-c2ccc([N+](=O)[O-])cc2)o1 | 76.1 | 35.1 | Dose-dependent effect | 23.6 | –
14 | O=C(NCc1ccc(Cl)cc1Cl)N/N=C/c1ccc(-c2ccc([N+](=O)[O-])cc2)o1 | 16.2 | – | Dose-dependent effect | – | inhibition [6]: 8.9%
15 | Cc1cccc(NC(=O)N/N=C/c2ccc(-c3ccc([N+](=O)[O-])cc3)o2)c1 | 34.6 | 15.2 | Dose-dependent effect | 10.7 | –
16 | Cc1ccc(NC(=O)N/N=C/c2ccc(-c3ccc([N+](=O)[O-])cc3)o2)cc1 | 29.5 | 10.8 | Dose-dependent effect | – | –
17 | O=C(N/N=C/c1ccc(-c2ccc([N+](=O)[O-])cc2)o1)Nc1ccccc1 | 93.9 | 35.8 | Dose-dependent effect | 15.9 | inhibition [6]: 19.3%; solubility kinetic [9]: 60 µM (≈ 21 µg/mL)
18 | O=C(NCc1ccc(Cl)c(Cl)c1)N/N=C/c1ccc(-c2ccc([N+](=O)[O-])cc2)o1 | 37.2 | 25.3 | Dose-dependent effect | – | –
19 | O=C(N/N=C/c1ccc(-c2ccc([N+](=O)[O-])cc2)o1)Nc1ccc([N+](=O)[O-])cc1 | 32 | 14.1 | Dose-dependent effect | – | –
20 | O=C(NCc1ccccc1F)N/N=C/c1ccc(-c2ccc([N+](=O)[O-])cc2)o1 | 44.6 | 26.1 | Dose-dependent effect | – | –
21 | O=C(NCc1ccc(C(F)(F)F)cc1)N/N=C/c1ccc(-c2ccc([N+](=O)[O-])cc2)o1 | 53.1 | 27.9 | Dose-dependent effect | 19.7 | –
22 | O=C(NCc1cccc(F)c1)N/N=C/c1ccc(-c2ccc([N+](=O)[O-])cc2)o1 | 72.1 | 25.8 | Dose-dependent effect | – | inhibition [6]: 33.6%
23 | CN(/N=C/c1ccc(-c2ccc([N+](=O)[O-])cc2)o1)C(=O)n1ccnc1 | 74.9 | 53.5 | Dose-dependent effect | 23 | –
24 | Cc1ccc(CNC(=O)N/N=C/c2ccc(-c3ccc([N+](=O)[O-])cc3)o2)cc1 | 35.4 | – | Dose-dependent effect | – | –
25 | O=C(N/N=C/c1ccc(-c2ccc([N+](=O)[O-])cc2)o1)Nc1ccc(Br)cc1 | 52.9 | 31.3 | Dose-dependent effect | 13.2 | –
26 | O=C(N/N=C/c1ccc(-c2ccc([N+](=O)[O-])cc2)o1)Nc1ccccc1C(F)(F)F | 55.5 | 30.1 | Dose-dependent effect | 12.6 | –
27 | O=C(N/N=C/c1ccc(-c2ccc([N+](=O)[O-])cc2)o1)c1cnc[nH]1 | 93.7 | 77.2 | Dose-dependent effect | 31.5 | Activity [10]: Non-Toxic; Time [11]: 25.12 s; inhibition [6]: 24.8%; Time [12]: 29.89 s; solubility kinetic [9]: 580 µM (≈ 189 µg/mL); Time [13]: 16.23 s; Activity [14]: 35.7%
28 | O=C(N/N=C/c1ccc(-c2ccc([N+](=O)[O-])cc2)o1)n1ccnc1 | 68.2 | 48.4 | Dose-dependent effect | 26.1 | –
